This passage reports inhibition of growth, IC50 and Activity results from ChEMBL document CHEMBL2057128, “Chemoenzymatic synthesis and biological evaluation of 2- and 3-hydroxypyridine derivatives against Leishmania mexicana” (Bioorg Med Chem, 2012).

Values after ≈ are worked out from the molar mass of the structure shown. Active and inactive are the calls of the source. The rule behind the calls is not given here.

The subject of the first assay is Leishmania mexicana. Nature of the assay: Growth inhibition of promastigote form of Leishmania mexicana at 10 ug/mL measured after 6 days by neubauer chamber analysis. Format: functional. To be noted: 144 h, read-out: GI. In a few lines:
(§1)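 Promastigotes grown at 28 °C in cell-free medium (Na2HPO4, KCl, glucose, pH about 7.5) supplemented after sterilization with penicillin (100 IU/mL), streptomycin, haemin and 20% v/v heat-inactivated fetal calf serum. Cultures started from exponential-phase inocula, shaken manually twice daily, compounds added with DMSO at 0.1% final. Parasites counted in a Neubauer chamber every two days over 10 days.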
Regarding `CC(=O)OCCCCCCCCCCCCOc1cccnc1`, the inhibition of growth at 10 µg/mL turned out to be 25%.
On to `OCCCCCCCCCCCCOc1cccnc1`, for which the inhibition of growth at 10 µg/mL is 25%.

Another assay concerns Leishmania mexicana. Briefly: Antileishmanial activity against promastigote form of Leishmania mexicana measured every 2 days for 10 days by neubauer chamber analysis.
Conditions: not given
Format: functional, organism-based. An outline of the steps: as §1
For the compound `CN[C@@H]1[C@@H](O)[C@@H](O[C@@H]2[C@@H](O)[C@H](O[C@H]3O[C@H]([C@@H](C)O)[C@@H](O)[C@H](O)[C@H]3N)[C@@H](N)C[C@H]2N)OC[C@]1(C)O` [GENETICIN], the IC50 (commonly the concentration that inhibits the measured activity by half) stood at 50 µg/mL (≈ 101 µM).
Still for that read-out and setting: in the case of `CC(=O)OCCCCCCCCCCOc1cccnc1` it was 20 µg/mL (≈ 68.2 µM); in that of `CC(=O)OCCCCCCCCCCCCOc1cccnc1`, 12 µg/mL (≈ 37.3 µM); in that of `OCCCCCCCCCCCCOc1cccnc1`, 16 µg/mL (≈ 57.3 µM).

The test system of the next assay is Leishmania mexicana. Briefly: Growth inhibition of promastigote form of Leishmania mexicana at 20 ug/mL measured after 10 days by neubauer chamber analysis. Format: functional. To be noted: 240 h, read-out: GI. In a few lines:
as §1
With `CC(=O)OCCCCCCCCCCCCOc1cccnc1`, the inhibition of growth at 20 µg/mL came out at 80%.
For `OCCCCCCCCCCCCOc1cccnc1`, the inhibition of growth at 20 µg/mL was 95%.

Another assay relates to Leishmania mexicana. Briefly: Growth inhibition of promastigote form of Leishmania mexicana at 20 ug/mL measured after 1 day by neubauer chamber analysis. Format: functional. As to conditions: 24 h, read-out: GI.
Turning to `CC(=O)OCCCCCCCCCCCCOc1cccnc1`, the inhibition of growth at 20 µg/mL is 50%.
The same measure, in the same setting: as for `OCCCCCCCCCCCCOc1cccnc1`, the figure is 50%.

For another assay, the system named is Leishmania mexicana. Briefly: Antileishmanial activity against promastigote form of Leishmania mexicana from 10 to 50 ug/mL measured every 2 days for 10 days by neubauer chamber analysis.
Conditions: not given
Format: functional, organism-based. An outline of the steps: as §1
On to `CC(=O)OCCCCCCCOc1cccnc1`, for which the result was inactive.
Same read-out and setting: as for `CC(=O)OCCCCCCCCOc1ccccn1`, the entry is “inactive”.
Same read-out and setting: as for `CC(=O)OCCCCCCCCOc1cccnc1`, the entry is “inactive”; as for `OCCCCCCOc1cccnc1`, “inactive”.
On to `OCCCCCCCOc1ccccn1`, for which the outcome was inactive.
Same read-out and setting: in the case of `CC(=O)OCCCCCCCOc1ccccn1` it was “inactive”; in that of `CCC(=O)OCCCCCCCCCCCOc1cccnc1`, “inactive”.
Consider `CC(=O)OCCCCCCCCCCOc1ccccn1`, for which the result was inactive.
Same read-out and setting: as for `OCCCCCCCCCCCOc1cccnc1`, the entry is “inactive”.
The same measure, in the same setting: as for `CCC(=O)OCCCCCCCCCCCOc1ccccn1`, the entry is “inactive”; as for `CC(=O)OCCCCCCCCCCCOc1cccnc1`, “inactive”.
The same measure, in the same setting: as for `CC(=O)OCCCCCCCCCOc1ccccn1`, the entry is “inactive”; as for `CC(=O)OCCCCCCOc1ccccn1`, “inactive”.
Turning to `OCCCCCCCCCCCOc1ccccn1`, the result was inactive.
Consider `OCCCCCCCCCCOc1cccnc1`, for which the result was inactive.
The same measure, in the same setting: in the case of `OCCCCCCCOc1cccnc1` it was “inactive”.
`OCCCCCCCCCOc1ccccn1`: the result was inactive.
Take `OCCCCCCCCCOc1cccnc1`: the result was inactive.
On the same count and under the same terms, as for `OCCCCCCCCOc1cccnc1`, the entry is “inactive”.
The same measure, in the same setting: as for `OCCCCCCCCCCOc1ccccn1`, the entry is “inactive”; as for `OCCCCCCOc1ccccn1`, “inactive”.
For `CC(=O)OCCCCCCCCCCCOc1ccccn1`, the result was inactive.
For the compound `CC(=O)OCCCCCCOc1cccnc1`, the result was inactive.
The same measure, in the same setting: in the case of `OCCCCCCCCCCCCOc1ccccn1` it was “inactive”; in that of `OCCCCCCCCOc1ccccn1`, “inactive”; in that of `CC(=O)OCCCCCCCCCCCCOc1ccccn1`, “inactive”.
